Calls of active or inactive are those of the source. The calls are words filed in the database; no cut-off is given here.
Key:
[1] = 1-octanol/phosphate buffer solution partition coefficient, log D of the compound at pH 7.4 after 1 hr by LC-MS/MS method; format: physicochemical
Liver = assay: Drug metabolism in human liver microsomes assessed as 1-(7-methyl-5-(1-methyl-5-(5-(trifluoromethyl)pyridin-2-yl)-1H-pyrazol-4-yl)imidazo[1,5-f][1,2,4]triazin-4-yl)azetidin-3-ol formation at 1 to 50 uM after 1 hr by LC-MS/MS analysis; format: ADME, microsome
Procedure, shortened: (§1)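 Rat, dog or human liver microsomes or hepatocytes (P450 0.35–0.5 µM final) incubated with compound at 1, 10 or 50 µM in 100 mM phosphate buffer with 1 mM NADP regenerating system, 37°C for 1 h; quenched with 4 volumes acetonitrile, centrifuged, supernatant evaporated, reconstituted in 5% aqueous acetonitrile and analysed by reversed-phase LC.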

[2] = Drug metabolism in dog hepatocytes assessed as 1-(7-methyl-5-(1-methyl-5-(5-(trifluoromethyl)pyridin-2-yl)-1H-pyrazol-4-yl)imidazo[1,5-f][1,2,4]triazin-4-yl)azetidin-3-ol formation at 1 to 50 uM after 1 hr by LC-MS/MS analysis; format: ADME, cell-based, Canis lupus familiaris, Hepatocyte; procedure, shortened: as §1
[3] = Drug metabolism in rat hepatocytes assessed as 3-(7-methyl-5-(1-methyl-5-(5-(trifluoromethyl)pyridin-2-yl)-1H-pyrazol-4-yl)imidazo[1,5-f][1,2,4]triazin-4-ylamino)propanoic acid formation at 1 to 50 uM after 1 hr by LC-MS/MS analysis; format: ADME, cell-based, Hepatocyte; procedure, shortened: as §1
Canis familiaris = assay: Toxicity in dog up to 30 mg/kg, po administered as single dose by microscopic method; format: organism-based, Canis lupus familiaris; settings: in vivo
Rattus norvegicus [4] = species on record: Rattus norvegicus; assay: Toxicity in rat assessed as effect on skeletal muscle up to 1 month by microscopic method; settings: in vivo
Rattus norvegicus [5] = assay: Reversal of MK-801-induced disruption of low frequency cortical delta oscillation in Sprague-Dawley rat brain at 0.03 mg/kg, iv in early time point measured up to 55 mins by electrophysiology method; format: functional, organism-based
Rattus norvegicus [6] = assay: Effect on spontaneous locomotor activity in Long Evans rat at 0.32 to 3.2 mg/kg, sc; format: ADME, organism-based; settings: in vivo
Procedure, shortened: (§2)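 Rats dosed SC at 0.32, 1.0 and 3.2 mg/kg; conditioned avoidance responding also run in combination with risperidone 0.032 mg/kg.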

Rattus norvegicus [7] = assay: Effect on risperidone-induced antipsychotic activity in Long Evans rat at 0.32 to 3.2 mg/kg, sc by conditioned avoidance responding assay; format: functional, organism-based; procedure, shortened: as §2
Mus musculus [8] = species on record: Mus musculus; assay: Effect on cAMP level in CD-1 mouse brain cortex by immunoassay; format: functional
Procedure, shortened: (§3)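 CD-1 mice dosed SC (solution in 20% SBE-β-CD with 2 molar equivalents 1N HCl, 1 mL/kg); euthanized by focused microwave irradiation of brain; cortex, striatum, hippocampus homogenized in 0.5 N HCl, centrifuged; cyclic nucleotides in supernatant by enzyme immunoassay. Unbound brain exposure from satellite animals; dose-response and time-course data combined with linear model; one-way ANOVA with Fisher's PLSD.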

Mus musculus [9] = assay: In vivo effect on phosphorylated CREB level in CD-1 mouse brain cortex by immunoassay; format: functional, organism-based
Mus musculus [10] = assay: In vivo effect on phosphorylated CREB level in CD-1 mouse brain striatum by immunoassay; format: functional, organism-based
Mus musculus [11] = assay: In vivo effect on phosphorylated CREB level in CD-1 mouse brain hippocampus by immunoassay; format: functional, organism-based
Mus musculus [12] = species on record: Mus musculus; assay: Increase in cGMP level in CD-1 mouse brain cortex assessed as unbound brain concentration required to show the effect by immunoassay; format: functional; procedure, shortened: as §3
Mus musculus [13] = species on record: Mus musculus; assay: Increase in cGMP level in CD-1 mouse brain cortex assessed per nM of unbound brain concentration by immunoassay; format: functional; procedure, shortened: as §3
Cytochrome P450 2C19 = Cytochrome P450 2C19 (Homo sapiens, UniProt P33261); assay: Inhibition of recombinant human CYP2C19; format: ADME; settings: recombinant enzyme
Sequence of Cytochrome P450 2C19 (P33261 whole entry): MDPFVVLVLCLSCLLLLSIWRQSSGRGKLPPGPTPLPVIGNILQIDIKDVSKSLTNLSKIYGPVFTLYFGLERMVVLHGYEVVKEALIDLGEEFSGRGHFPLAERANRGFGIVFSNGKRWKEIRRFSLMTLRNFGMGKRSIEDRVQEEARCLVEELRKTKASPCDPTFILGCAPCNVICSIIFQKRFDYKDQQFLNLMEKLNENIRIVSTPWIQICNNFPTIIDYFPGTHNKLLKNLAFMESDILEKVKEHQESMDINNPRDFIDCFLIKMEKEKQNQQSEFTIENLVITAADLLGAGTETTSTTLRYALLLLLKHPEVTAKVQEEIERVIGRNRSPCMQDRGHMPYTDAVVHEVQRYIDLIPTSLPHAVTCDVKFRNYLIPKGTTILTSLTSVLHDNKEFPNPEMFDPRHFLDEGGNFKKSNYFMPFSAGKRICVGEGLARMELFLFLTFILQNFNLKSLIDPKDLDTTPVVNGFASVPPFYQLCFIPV

[14] = Ratio of unbound brain concentration to unbound plasma concentration in sc dosed CD-1 mouse; format: ADME, organism-based; settings: brain and plasma, read-out: K(p,uu,brain)
Procedure, shortened: (§4)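 Compound given sc to mice, iv and/or sc to rats, po to dogs and sc to monkeys; sc doses as a solution in 20% SBE-BCD + 2 molar equiv 1N HCl. Plasma, whole brain and CSF taken at matched times from 2 min to 24 h and quantified by LC-MS/MS. Fraction unbound in plasma and brain homogenate (diluted 4-fold, dilution factor 5 applied) by 6 h equilibrium dialysis against phosphate buffer at 37°C.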

[15] = Ratio of unbound brain concentration to unbound plasma concentration in iv or sc dosed Wistar Han rat; format: ADME, organism-based; settings: brain and plasma, read-out: K(p,uu,brain); procedure, shortened: as §4
[16] = Ratio of unbound brain concentration to unbound plasma concentration in po dosed beagle dog; format: ADME, organism-based, Canis lupus familiaris; settings: brain and plasma, read-out: K(p,uu,brain); procedure, shortened: as §4
[17] = Tmax in Wistar Han rat at 5 mg/kg, po administered via gavage by LC-MS/MS analysis; format: ADME, organism-based; settings: in vivo
[18] = Cmax in Wistar Han rat at 1 mg/kg, iv by LC-MS/MS analysis; format: ADME, organism-based; parameters: dose 1 mg/kg, route intravenous; settings: in vivo
Procedure, shortened: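 Male Wistar-Han rats given single 1 mg/kg IV; beagle dogs 0.3 mg/kg IV; solution in 20% (w/v) sulfobutyl ether β-cyclodextrin with hydrochloric acid, 1 mL/kg (rat) or 0.4 mL/kg (dog). Blood via carotid artery cannula between 2 min and 24 h into EDTA tubes; plasma analysed by LC-MS/MS with positive electrospray.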

[19] = AUC (0 to infinity) in Wistar Han rat at 1 mg/kg, iv by LC-MS/MS analysis; format: ADME, organism-based; parameters: dose 1 mg/kg, time infinity, route intravenous; settings: in vivo
Procedure, shortened: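 Male Wistar-Han rats received a single IV dose as a solution in 20% (w/v) sulfobutylether-β-cyclodextrin with hydrochloric acid. Blood was drawn by carotid artery cannula into K2EDTA at set times from 2 min to 24 h. Plasma was acetonitrile-precipitated with internal standard and run by positive-ESI LC-MS/MS against standards of 0.61–625 ng/mL. AUC was extrapolated from time 0 to infinity.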

[20] = Volume of distribution at steady state in Wistar Han rat at 1 mg/kg, iv by LC-MS/MS analysis; format: ADME, organism-based; settings: in vivo, read-out: Vdss
Procedure, shortened: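 Male Wistar-Han rats got a single IV dose as a solution in 20% (w/v) sulfobutyl ether β-cyclodextrin with hydrochloric acid, at 1 mL/kg. Blood was drawn into K2EDTA via carotid artery cannula at set times from 2 min to 24 h. Plasma was protein-precipitated with acetonitrile plus internal standard and quantified by LC-MS/MS with positive electrospray, standard curve 0.61 to 625 ng/mL.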

[21] = Terminal half life in Wistar Han rat at 1 mg/kg, iv by LC-MS/MS analysis; format: ADME, organism-based; settings: in vivo, read-out: beta t1/2 (converted)
Procedure, shortened: (§5)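 Single iv dose to male Wistar-Han rats (1 mg/kg) or dogs (0.3 mg/kg), given as a solution in 20% (w/v) SBECD with HCl. Dose volume 1 mL/kg in rats and 0.4 mL/kg in dogs. Blood taken by carotid artery cannula from 2 min to 24 h into K2EDTA (rat) or K3EDTA (dog) tubes. Plasma analysed by LC-MS/MS with positive electrospray after acetonitrile precipitation with internal standard.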

[22] = Cmax in beagle dog at 5 mg/kg, po administered via gavage by LC-MS/MS analysis; format: ADME, organism-based, Canis lupus familiaris; parameters: dose 5 mg/kg, route oral; settings: in vivo
[23] = Terminal half life in beagle dog at 0.3 mg/kg, iv by LC-MS/MS analysis; format: ADME, organism-based, Canis lupus familiaris; settings: in vivo, read-out: beta t1/2 (converted); procedure, shortened: as §5

For `Cc1nc(-c2cnn(C)c2-c2ccc(C(F)(F)F)cn2)c2c(N3CCC3)ncnn12` [PF-05180999], the logD at 1 h [1] was 2.3, the Drug metabolism (Liver) was “Metabolite_Detected” and the Drug metabolism [2] was “Metabolite_Detected”. For the same compound, the Drug metabolism [3] was “Metabolite_Detected”, the Activity (Canis familiaris) was “Non-Toxic” and the Activity (Rattus norvegicus [4]) was “Toxic”. The Activity (Rattus norvegicus [5]) was “Active”, the Activity (Rattus norvegicus [6]) was “Non-Toxic” and the Activity (Rattus norvegicus [7]) was “inactive”. The Activity (Mus musculus [8]) was “inactive”, the Activity (Mus musculus [9]) was “inactive” and the Activity (Mus musculus [10]) was “inactive”. The Activity (Mus musculus [11]) was “inactive”, the fEC50 (Mus musculus [12]) was 79.4 nM and the Activity (Mus musculus [13]) was 0.63%. The “inhibition (INH)” value (Cytochrome P450 2C19) was “Not Active”, the Kp uu [14] was 0.51 and the Kp uu [15] was 0.71. For the same compound, the Kp uu [16] was 0.58, the Tmax [17] was 4.8 min and the Cmax [18] was 1020 ng/mL. The AUC(0-inf) [19] was 141 ng·h/mL, the Vd [20] was 3.94 L/kg and the half-life [21] was 1.1 h. The Cmax [22] was 1770 ng/mL and the half-life [23] was 5 h.
